This note sets out measurements from ChEMBL document CHEMBL3272122, “4-(6-Methoxy-2-naphthyl)butan-2-one and related analogues, a novel structural class of antiinflammatory compounds” (1978).

SMILES strings stand for the structures. Calls of active or inactive are those of the source. The calls are words filed in the database; no cut-off is given here.

The subject of experiment [1] is Rattus norvegicus. As to the kind of experiment: Antiinflammatory activity in Wistar rat assessed as inhibition of cotton pellet-induced granuloma formation at 50 mg/kg, po after 5 days relative to control. The format is functional. The note with it: for inhibition in vivo at 50 mg/kg: 120 h. The procedure, abridged: (§1)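 Preweighed sterile cotton wool pellets were implanted subcutaneously in rats, one on each side of a ventral midline incision. Compounds were suspended in 0.7% methylcellulose and given orally once daily on days 0–5, starting 2–3 h before implantation; controls received vehicle (10 mL/kg). On day 6 the pellets were removed and dried at 80 °C to constant weight. Mean granuloma per rat was compared with controls by Student's t test.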

Experiment [2] deals with Rattus norvegicus. As to the kind of experiment: Antiinflammatory activity in Wistar rat assessed as inhibition of cotton pellet-induced granuloma formation at 3 mg/kg, po after 5 days relative to control. The format is functional, organism-based. More on the design: dose 3 mg/kg. The procedure, abridged: as §1
The species entered for experiment [3] is Rattus norvegicus. As to the kind of experiment: animal or person. The following applies: Wistar, po, 120 h, read-out: INH.
The species named for experiment [4] is Rattus norvegicus. As to the kind of experiment: animal or person. The following applies: po, read-out: INH.
In experiment [5] the test system is Rattus norvegicus. As to the kind of experiment: Antiinflammatory activity in rat assessed as inhibition of carrageenan-induced paw edema at 100 mg/kg, po relative to control. It counts as functional. The procedure, abridged: (§2)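 Carrageenan paw edema in rats, compounds given orally. Edema is expressed as percent inhibition.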
Experiment [6] relates to Rattus norvegicus. The experiment can be described thus: Antiinflammatory activity in Wistar rat assessed as inhibition of cotton pellet-induced granuloma formation at 10 mg/kg, po after 5 days relative to control. It counts as functional. The following applies: 120 h. The procedure, abridged:
as §1

Experiment [7] relates to Rattus norvegicus. The experiment can be described thus: Antiinflammatory activity in rat assessed as inhibition of carrageenan-induced paw edema at 300 mg/kg, po relative to control. The format is functional. The procedure, abridged:
as §2

The test system of experiment [8] is Rattus norvegicus. As to the kind of experiment: Antiinflammatory activity in Wistar rat assessed as inhibition of cotton pellet-induced granuloma formation at 100 mg/kg, po after 5 days relative to control. The format is functional. The following applies: 120 h. The method in brief:
as §1

Experiment [9] relates to Rattus norvegicus. As to the kind of experiment: Antiinflammatory activity in rat assessed as inhibition of carrageenan-induced paw edema at 15 mg/kg, po relative to control. The format is functional. The procedure, abridged: as §2
On the technique in general: The carrageenan paw model is a standard test of acute inflammation.

With `COc1ccc2cc(CCC(C)OC(=O)c3cc(OC)c(OC)c(OC)c3)ccc2c1` (stereo not drawn), the inhibition in vivo at 50 mg/kg in the experiment with Rattus norvegicus [1] came to 41%.

`COc1ccc(CCC(C)=O)c2ccccc12`: the inhibition in vivo at 50 mg/kg with Rattus norvegicus [1] is 0%.

As to `CCC(CC(C)=O)c1ccc2cc(OC)ccc2c1` (stereo not drawn), the inhibition in vivo at 50 mg/kg in the experiment on Rattus norvegicus [1] is 20%.

In the case of `CC(=O)CCc1ccc2cc(Cl)ccc2c1`, the inhibition in vivo at 50 mg/kg with Rattus norvegicus [1] is 53%.

As to `CC(=O)/C=C/c1ccc2cc(C)ccc2c1`, the inhibition in vivo at 50 mg/kg in the experiment with Rattus norvegicus [1] worked out at 29%.

On to `COc1ccc2cc(CCC(C)OC(=O)CC(C)(C)CC(=O)O)ccc2c1` (stereo not drawn), for which the inhibition in vivo at 50 mg/kg with Rattus norvegicus [1] is 26%.

Turning to `COc1ccc2cc([C@H](C)C(=O)O)ccc2c1` [NAPROXEN], the inhibition entry with Rattus norvegicus [2] was “inactive”. Moreover, the inhibition in vivo at 30 mg/kg in the experiment filed under Rattus norvegicus [3] is 46%. In the experiment filed under Rattus norvegicus [4], the inhibition in vivo at 6 mg/kg amounted to 30%.

Turning to `COc1ccc2cc(CCC(C)O)ccc2c1` (stereo not drawn), the inhibition in vivo at 50 mg/kg in the experiment on Rattus norvegicus [1] was found to be 32%.

`COc1ccc2cc(CC/C(C)=N\O)ccc2c1`: the inhibition in vivo at 50 mg/kg in the experiment on Rattus norvegicus [1] worked out at 15%.

As to `COc1ccc2cc(CC(C)C(C)=O)ccc2c1` (stereo not drawn), in the experiment with Rattus norvegicus [1], the inhibition in vivo at 50 mg/kg was found to be 7%.

Consider `COc1ccc2cc(C(C)CC(C)=O)ccc2c1` (stereo not drawn), for which the inhibition in vivo at 50 mg/kg in the experiment with Rattus norvegicus [1] amounted to 24%. In addition, in the experiment with Rattus norvegicus [5], the inhibition in vivo at 100 mg/kg turned out to be 36%.

As for `CCC(=O)CCc1ccc2cc(OC)ccc2c1`, the inhibition in vivo at 50 mg/kg with Rattus norvegicus [1] was found to be 7%.

Consider `C[C@]12CCC(=O)C=C1CC[C@@H]1[C@@H]2[C@@H](O)C[C@@]2(C)[C@H]1CC[C@]2(O)C(=O)CO` [HYDROCORTISONE], for which the inhibition in vivo at 10 mg/kg in the experiment with Rattus norvegicus [6] turned out to be 30%. For the same compound, the inhibition entry in the experiment with Rattus norvegicus [2] is “inactive”.

As to `COc1ccc2ccccc2c1CCC(C)=O`, the inhibition in vivo at 50 mg/kg with Rattus norvegicus [1] amounted to 10%.

As for `CNC(=O)Oc1ccc2cc(CCC(C)=O)ccc2c1`, the inhibition in vivo at 50 mg/kg in the experiment with Rattus norvegicus [1] is 21%. In addition, the inhibition entry in the experiment with Rattus norvegicus [2] was “inactive”.

Regarding `CC(=O)CCc1ccc2cc(O)ccc2c1`, the inhibition in vivo at 50 mg/kg with Rattus norvegicus [1] stood at 5%.

Turning to `COc1ccc2cc(CCC(C)OC(C)=O)ccc2c1` (stereo not drawn), the inhibition in vivo at 50 mg/kg in the experiment on Rattus norvegicus [1] amounted to 38%.

Regarding `CC(=O)CCc1ccc2cc(OC(C)=O)ccc2c1`, the inhibition in vivo at 50 mg/kg in the experiment on Rattus norvegicus [1] was 2%.

For the compound `CCOc1ccc2cc(CCC(C)=O)ccc2c1`, the inhibition in vivo at 50 mg/kg with Rattus norvegicus [1] was 12%.

With `COc1ccc2cc(CCC(C)(C)O)ccc2c1`, in the experiment on Rattus norvegicus [1], the inhibition in vivo at 50 mg/kg was 3%.

On to `COc1ccc2cc(CC(=O)O)ccc2c1`, for which the inhibition result in the experiment with Rattus norvegicus [1] was “Active”.

With `CC(=O)CCc1ccc2cc(C)ccc2c1`, the inhibition in vivo at 50 mg/kg with Rattus norvegicus [1] came out at 34%.

Take `CC(=O)Oc1ccccc1C(=O)O` [ASPIRIN]: the inhibition in vivo at 300 mg/kg with Rattus norvegicus [7] was determined as 31%. Also, in the experiment on Rattus norvegicus [8], the inhibition in vivo at 100 mg/kg is 5%. Besides, in the experiment on Rattus norvegicus [2], the inhibition result is “inactive”.

With `COc1ccc2cc(CCC(C)=O)ccc2c1` [NABUMETONE], the inhibition in vivo at 50 mg/kg in the experiment on Rattus norvegicus [1] worked out at 39%. Also, the inhibition in vivo at 15 mg/kg in the experiment on Rattus norvegicus [9] was 37%.

For the compound `Cc1ccc2cc(CCC(C)O)ccc2c1` (stereo not drawn), the inhibition in vivo at 50 mg/kg in the experiment on Rattus norvegicus [1] is 35%.

For the compound `CC(=O)CC(C)c1ccc2cc(C)ccc2c1` (stereo not drawn), the inhibition in vivo at 50 mg/kg in the experiment on Rattus norvegicus [1] turned out to be 11%.

For `COc1ccc2cc(CCC3(C)OCCO3)ccc2c1`, the inhibition in vivo at 50 mg/kg in the experiment with Rattus norvegicus [1] came to 22%.

On to `CC(=O)CCc1ccc2ccccc2c1`, for which the inhibition in vivo at 50 mg/kg with Rattus norvegicus [1] stood at 20%.

With `COc1ccc2cc(/C=C/C(C)=O)ccc2c1`, the inhibition in vivo at 50 mg/kg in the experiment with Rattus norvegicus [1] turned out to be 18%. Moreover, in the experiment on Rattus norvegicus [5], the inhibition in vivo at 100 mg/kg amounted to 50%.
